What was measured:
Type in all cases: in vitro ADME
[1] = tested on: Phase II conjugative enzymes; assay: Phase II conjugation reactions; conditions: rat enzymes (printed: rat microsomes)
Outline: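 Three rat liver S9 incubations in pH 7.4 phosphate at 37 °C, each with test compound 100 μM and MgCl2 1 mM. Glucuronidation used 2 mg/mL S9 activated with alamethicin on ice 15 min, plus UDPGA 5 mM. Sulfation used 2 mg/mL S9 plus PAPS 0.2 mM. Glutathione conjugation used 10 mg/mL S9 plus glutathione 0.2 mM. Parent loss by LC-MS/MS over 120 min.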

[2] = tested on: glutathione-S-transferases (GSTs); assay: Glutathione conjugation in rat liver S9; conditions: rat enzymes
Outline: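 Rat liver S9 (10 mg/mL) in 0.1 M potassium phosphate, pH 7.4, with test compound 100 μM and MgCl2 1 mM (final), preincubated 5 min at 37 °C. Reaction started with glutathione 0.2 mM final. Controls: acetaminophen as positive, no-glutathione as negative. Samples taken over 0–120 min, quenched in cold methanol with internal standard. Parent measured by HILIC LC-MS/MS; % intact at 120 min vs time zero, mean ± %CV.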

[3] = tested on: uridine glucuronosyl transferases (UGTs); assay: Glucuronide conjugation in rat liver S9 with UDPGA; conditions: rat liver S9 + UDP glucuronic acid, 2 h
[4] = tested on: uridine glucuronosyl transferases (UGTs); assay: Glucuronide conjugation in human liver S9 with UDPGA; conditions: human liver S9 + UDP glucuronic acid, 2 h
[5] = tested on: sulfotransferases (SULTs); assay: Sulfoconjugation in rat liver S9 with PAPS; conditions: rat liver S9, 2 h
Outline: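 Sulfotransferase reaction in rat liver S9 (2 mg/mL), 0.1 M potassium phosphate pH 7.4, with 1 mM MgCl2 and test compound at 100 μM final. After 5 min preincubation at 37 °C, PAPS was added to 0.2 mM. Controls: 7-hydroxycoumarin as positive, PAPS-free as negative. Aliquots to 120 min stopped with ice-cold methanol plus internal standard. LC-MS/MS of parent; percent intact relative to time zero.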

| Structure (SMILES) | stability towards Phase II conjugative enzymes (in words) [1] | formation of glutathione conjugates (in words) [2] | also measured |
| --- | --- | --- | --- |
| CN[C@@H]1[C@H](O)[C@H](NC)[C@H]2O[C@]3(O)[C@H](O[C@@H]2[C@H]1O)O[C@H](C)C[C@H]3NC(=O)Cc1cc(Cl)c(F)cn1 [Compound 1661] | complete stability | – | – |
| CN[C@@H]1[C@H](O)[C@H](NC)[C@H]2O[C@]3(O)[C@H](O[C@@H]2[C@H]1O)O[C@H](C)C[C@H]3NC(=O)Cc1cc(Cl)ccn1 [Compound 1544] | – | formed glutathione conjugates | – |
| CN[C@@H]1[C@H](O)[C@H](NC)[C@H]2O[C@]3(O)[C@H](O[C@@H]2[C@H]1O)O[C@H](C)C[C@H]3NC(=O)Cc1ccc(F)cn1 [Compound 1445] | complete stability | – | – |
| CN[C@@H]1[C@H](O)[C@H](NC)[C@H]2O[C@]3(O)[C@H](O[C@@H]2[C@H]1O)O[C@H](C)C[C@H]3NC(=O)Cc1ccc(O)cn1 [Compound 1810] | complete stability | – | % parent compound remaining intact [3]: above 93%; % parent compound remaining intact [4]: above 93% |
| CN[C@@H]1[C@H](O)[C@H](NC)[C@H]2O[C@]3(O)[C@H](O[C@@H]2[C@H]1O)O[C@H](C)C[C@H]3NC(=O)Cc1cc(Cl)c(OC)cn1 [Compound 1878] | – | formed glutathione conjugates | – |
| CN[C@@H]1[C@H](O)[C@H](NC)[C@H]2O[C@]3(O)[C@H](O[C@@H]2[C@H]1O)O[C@H](C)C[C@H]3NC(=O)Cc1ccc(Cl)cn1 [Compound 1599] | complete stability | – | – |
| CN[C@@H]1[C@H](O)[C@H](NC)[C@H]2O[C@]3(O)[C@H](O[C@@H]2[C@H]1O)O[C@H](C)C[C@H]3NC(=O)Cc1cc(Cl)c(C)cn1 [Compound 1666] | – | formed glutathione conjugates | sulfoconjugation (in words) [5]: no metabolism |
